# Laboratory results as given in article PMC5696082 (Analytical biochemistry, 2017).
# Tests used:
# [1] = Background hydrolysis of substrates in phosphate buffer; format: physicochemical; conditions: phosphate buffer 100 mM, pH 8, 0.1 mg/mL BSA
# [2] = Fluorophore characterization; format: physicochemical; conditions: for Maximum λemm / Maximum λexc / Relative Fluorescence Intensity: 37°C, phosphate buffer 100 mM pH 8, 0.1 mg/mL BSA, 1% DMSO
# Outline: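 Fluorophores dissolved in 100 mM phosphate buffer, pH 8, 0.1 mg/mL BSA, 1% DMSO, at 37°C. Excitation and emission maxima found by scanning fluorescence intensity at 2 nm steps on a plate spectrophotometer. Relative intensity expressed as RFU per nmol.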
# AADAC = target: T1, AADAC (Homo sapiens, UniProt P22760); assay: Potency of esterase inhibitors, AADAC; format: biochemical
# T1 sequence (P22760 1-399): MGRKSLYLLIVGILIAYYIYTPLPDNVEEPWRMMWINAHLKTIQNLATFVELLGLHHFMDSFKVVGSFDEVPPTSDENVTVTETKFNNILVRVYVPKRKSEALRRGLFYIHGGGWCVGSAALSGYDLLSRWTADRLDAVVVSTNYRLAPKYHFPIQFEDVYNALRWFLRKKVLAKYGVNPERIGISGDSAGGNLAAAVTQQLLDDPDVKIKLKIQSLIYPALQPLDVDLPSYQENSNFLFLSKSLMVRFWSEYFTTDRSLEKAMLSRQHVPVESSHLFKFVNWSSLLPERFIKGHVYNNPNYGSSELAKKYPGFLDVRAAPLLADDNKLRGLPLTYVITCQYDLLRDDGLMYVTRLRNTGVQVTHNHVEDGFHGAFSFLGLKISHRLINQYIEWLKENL
# FAAH = target: T2, FAAH (Homo sapiens, UniProt O00519); assay: Potency of esterase inhibitors, FAAH; format: biochemical
# T2 sequence (O00519 1-579): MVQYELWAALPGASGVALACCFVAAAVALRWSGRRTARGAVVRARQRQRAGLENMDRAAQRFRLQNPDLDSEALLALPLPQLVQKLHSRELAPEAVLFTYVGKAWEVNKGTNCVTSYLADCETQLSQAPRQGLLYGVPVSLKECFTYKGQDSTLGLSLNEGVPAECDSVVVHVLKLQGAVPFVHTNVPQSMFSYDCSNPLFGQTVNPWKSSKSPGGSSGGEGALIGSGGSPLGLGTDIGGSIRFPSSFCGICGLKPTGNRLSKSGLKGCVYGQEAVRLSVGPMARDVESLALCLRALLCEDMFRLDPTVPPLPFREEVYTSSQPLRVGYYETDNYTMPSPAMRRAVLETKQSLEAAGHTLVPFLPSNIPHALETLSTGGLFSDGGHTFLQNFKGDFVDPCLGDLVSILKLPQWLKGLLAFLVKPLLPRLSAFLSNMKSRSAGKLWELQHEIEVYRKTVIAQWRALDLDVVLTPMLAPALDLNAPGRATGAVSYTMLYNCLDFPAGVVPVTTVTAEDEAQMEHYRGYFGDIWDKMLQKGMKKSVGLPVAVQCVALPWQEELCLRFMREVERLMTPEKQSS
# hCE3 = target: T3, hCE3 (Homo sapiens, UniProt Q6UWW8); assay: Potency of esterase inhibitors, hCE3; format: biochemical
# T3 sequence (Q6UWW8 27-571): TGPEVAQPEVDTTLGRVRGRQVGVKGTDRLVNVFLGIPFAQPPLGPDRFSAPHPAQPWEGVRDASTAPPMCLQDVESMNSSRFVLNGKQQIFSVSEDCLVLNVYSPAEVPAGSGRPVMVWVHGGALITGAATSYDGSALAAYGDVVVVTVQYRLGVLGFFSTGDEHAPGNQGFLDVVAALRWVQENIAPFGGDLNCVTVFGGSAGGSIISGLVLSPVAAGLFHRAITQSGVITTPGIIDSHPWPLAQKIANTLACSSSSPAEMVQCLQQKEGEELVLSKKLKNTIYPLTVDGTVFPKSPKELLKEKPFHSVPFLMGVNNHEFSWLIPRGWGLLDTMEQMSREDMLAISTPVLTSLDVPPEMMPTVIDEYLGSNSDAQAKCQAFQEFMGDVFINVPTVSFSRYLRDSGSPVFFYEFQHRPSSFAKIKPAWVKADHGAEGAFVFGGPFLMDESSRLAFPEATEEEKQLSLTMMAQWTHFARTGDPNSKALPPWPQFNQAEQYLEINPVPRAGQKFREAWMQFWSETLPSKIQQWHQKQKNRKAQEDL
# PON1 = PON1 (Homo sapiens, UniProt P27169); assay: Potency of esterase inhibitors, PON1; format: biochemical
# Outline: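 PON1 used as crude lysate of baculovirus-infected insect cells in PBS. Added to 2-fold serial inhibitor dilutions (top concentration at most 100 µM) and preincubated 5 min. Cyanohydrin ester substrate then added to 50 µM final, DMSO ≤2%, in 100 mM phosphate pH 8, 0.1 mg/mL BSA, 37°C. Fluorescence (ex 330/em 465 nm) read kinetically for 10 min. IC50 from linear regression of log[inhibitor] against % remaining activity; triplicates, single experiment.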
# Kinetic properties [3] = substrate: CCCCC(C)CCC(=O)Nc1ccc(OC)nc1C; assay: Kinetic properties; format: biochemical, human; conditions: 37°C, pH 8
# Kinetic properties [4] = substrate: COc1ccc2cc(C(C#N)OC(C)=O)ccc2c1; assay: Kinetic properties; format: biochemical, human; conditions: 37°C, pH 8
# [5] = other: hCE1, 6 substrate concentrations 3.13-100 µM
# [6] = other: hCE2, 6 substrate concentrations 3.13-100 µM
# Sequence of PON1 (P27169 whole entry, species assumed): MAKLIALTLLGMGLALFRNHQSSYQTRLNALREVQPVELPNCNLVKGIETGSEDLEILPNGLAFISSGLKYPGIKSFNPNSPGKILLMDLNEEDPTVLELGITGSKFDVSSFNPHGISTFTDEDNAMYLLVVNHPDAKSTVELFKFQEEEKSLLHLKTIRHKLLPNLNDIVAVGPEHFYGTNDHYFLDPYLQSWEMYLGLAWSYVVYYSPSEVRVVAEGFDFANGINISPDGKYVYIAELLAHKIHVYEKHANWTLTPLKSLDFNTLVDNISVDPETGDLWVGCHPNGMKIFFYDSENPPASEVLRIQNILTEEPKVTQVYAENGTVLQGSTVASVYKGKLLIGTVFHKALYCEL
molecule,measurement,setting,value
"CC(=O)Oc1ccc([N+](=O)[O-])cc1 [4-NPA, 4-nitrophenyl acetate]",Rate of background hydrolysis,[1],610 pmol/min
"COc1ccc(N)c(C)n1 [I, 2-methoxy-5-amino-6-methylpyridine]",Maximum λemm,[2],394 nm
same,Maximum λexc,[2],304 nm
same,Relative Fluorescence Intensity,[2],"4,400 RFU/nmol"
"COc1ccc(N)cn1 [II, 2-methoxy-5-aminopyridine]",Maximum λemm,[2],398 nm
same,Maximum λexc,[2],304 nm
same,Relative Fluorescence Intensity,[2],"3,100 RFU/nmol"
CN(C)C(=O)C(CCN1CCC(O)(c2ccc(Cl)cc2)CC1)(c1ccccc1)c1ccccc1 [Loperamide],IC50,AADAC,23 µM
same,IC50,FAAH,> 100 µM
same,IC50,hCE3,> 100 µM
same,IC50,PON1,> 100 µM
"COc1nc(C)ccc1N [V, 2-methyl-5-amino-6-methoxypyridine]","Fluorescence, fold less than I",[2],4 fold
same,Maximum λemm,[2],364 nm
same,Maximum λexc,[2],292 nm
same,Relative Fluorescence Intensity,[2],"1,100 RFU/nmol"
"COc1ccc2cc(C=O)ccc2c1 [VI, 6-methoxynaphthaldehyde]",Maximum λemm,[2],462 nm
same,Maximum λexc,[2],320 nm
same,Relative Fluorescence Intensity,[2],"2,600 RFU/nmol"
hCE1 (Homo sapiens) (protein) GHPSSPPVVDTVHGKVLGKFVSLEGFAQPVAIFLGIPFAKPPLGPLRFTPPQPAEPWSFVKNATSYPPMCTQDPKAGQLLSELFTNRKENIPLKLSEDCLYLNIYTPADLTKKNRLPVMVWIHGGGLMVGAASTYDGLALAAHENVVVVTIQYRLGIWGFFSTGDEHSRGNWGHLDQVAALRWVQDNIASFGGNPGSVTIFGESAGGESVSVLVLSPLAKNLFHRAISESGVALTSVLVKKGDVKPLAEQIAITAGCKTTTSAVMVHCLRQKTEEELLETTLKMKFLSLDLQGDPRESQPLLGTVIDGMLLLKTPEELQAERNFHTVPYMVGINKQEFGWLIPMQLMSYPLSEGQLDQKTAMSLLWKSYPLVCIAKELIPEATEKYLGGTDDTVKKKDLFLDLIADVMFGVPSVIVARNHRDAGAPTYMYEFQYRPSFSSDMKPKTVIGDHGDELFSVFGAPFLKEGASEEEIRLSKMVMKFWANFARNGNPNGEGLPHWPEYNQKEGYLQIGANTQAAQKLKDKEVAFWTNLFAKKAVEKPPQTEHIEL,Vmax,Kinetic properties [3]; [5],0.48 µmol/min/mg
same,Vmax/Km,Kinetic properties [3]; [5],17000 µL/min/mg
same,Vmax,Kinetic properties [4]; [5],1.4 µmol/min/mg
same,Vmax/Km,Kinetic properties [4]; [5],280000 µL/min/mg
hCE2 (Homo sapiens) (protein) QDSASPIRTTHTGQVLGSLVHVKGANAGVQTFLGIPFAKPPLGPLRFAPPEPPESWSGVRDGTTHPAMCLQDLTAVESEFLSQFNMTFPSDSMSEDCLYLSIYTPAHSHEGSNLPVMVWIHGGALVFGMASLYDGSMLAALENVVVVIIQYRLGVLGFFSTGDKHATGNWGYLDQVAALRWVQQNIAHFGGNPDRVTIFGESAGGTSVSSLVVSPISQGLFHGAIMESGVALLPGLIASSADVISTVVANLSACDQVDSEALVGCLRGKSKEEILAINKPFKMIPGVVDGVFLPRHPQELLASADFQPVPSIVGVNNNEFGWLIPKVMRIYDTQKEMDREASQAALQKMLTLLMLPPTFGDLLREEYIGDNGDPQTLQAQFQEMMADSMFVIPALQVAHFQCSRAPVYFYEFQHQPSWLKNIRPPHMKADHGDELPFVFRSFFGGNYIKFTEEEEQLSRKMMKYWANFARNGNPNGEGLPHWPLFDQEEQYLQLNLQPAVGRALKAHRLQFWKKALPQKIQELEEPEERHTEL,Vmax,Kinetic properties [3]; [6],0.004 µmol/min/mg
same,Vmax/Km,Kinetic properties [3]; [6],450 µL/min/mg
same,Vmax,Kinetic properties [4]; [6],9.6 µmol/min/mg
same,Vmax/Km,Kinetic properties [4]; [6],1.2e+06 µL/min/mg
